In the RNAGym collection of RNA variant scans (doi:10.1126/science.aae0568):
This sample holds only a part of the variants without activity.

B1: tRNA (parent)
chain: GUUCCGUUGGCGUAAUGGUAACGCGUCUCCCUCCUAAGGAGAAGACUGCGGGUUCGAGUCCCGUACGGAACG

Variants of: B1
Experiment: yeast fitness relative to wild type (ratio to wild type); higher = fitter; tRNA-Arg(CCU), competitive growth, 37 C, YPD
How it was run: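 Genotype frequency changes were the basis for Darwinian fitness relative to wild type. The frequencies came from 100-nucleotide paired-end sequencing of gene amplicons from the start population and each end population of pooled yeast strains with tRNA-Arg(CCU) gene variants at the native locus. Competition ran in YPD at 37°C for 24 hours in six replicates, genotypes needed ≥ 100 starting reads, and estimates < 0.5 were set to 0.5.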

Variant	yeast fitness
GUUCCGUUGGCGUAAUGGAAACGCGUCUCCCUCCUAAGGAGAAGUCUGCGGGUUCGAGUCCCGUACGGUACG [U19A A45U A69U]	0.739
GUUCCGUUGGCGUAAUGGAAACGCGUCUCCCUCCUAGGGAGAAGACUGCGGGUUCGAGUCCCGUACGGAACG [U19A A37G]	0.657
GUUCCGUUGGCGUAAUGGAAACGCGUCUCCCUCCUAAGGAGAUGAGUGCGGGUUCGAGUCCCGUACGGAACG [U19A A43U C46G]	0.658
GUUCCGUUGGCGUAAUGGAAACGCGUCUCCCUCCUAAGGGGAAGACUGCGAGUUCGAGUCCCGUACGGAACG [U19A A40G G51A]	≤ 0.5
GUUCCGUUGGCGUAAUGGAAACGCGUCUCCCUCCUAAGGAGAAGUCUGCGGGUGCGAGUCCCGUACGGAACG [U19A A45U U54G]	0.631
GUUCCGUUGGCGUAAUGGAAACGCGUCUCCCUCCUAAGGAGAAGACUGCGGGUUCGAGUCCCGUCGGGAGCG [U19A A65C C66G A70G]	≤ 0.5
GUUCCGUUGGCGUAAUGGAAACGCGUCUCCCUCCUGAGGAGAAGACUGCUGGUUCGAGACCCGUACGGAACG [U19A A36G G50U U59A]	≤ 0.5
GUUCCGUUGGCGUAAUGGAAACGCGUCUCCCUCCUAUGGAGAAGACUGCGGGUUCGAGUCCCGUACGUAACG [U19A A37U G68U]	≤ 0.5
GUUCCGUUGGCGUAAUGGAAACGCGUCUCCCUCCUAAGGAGAGGACUGCGGGUUCGAGUCCCGUACGGAACG [U19A A43G]	0.867
GUUCCGUUGGCGUAAUGGAAACGCGUCUCCCUCCUGAGGAGAAGAAUGCGGGUUCGAGUCCCGUACGGAACG [U19A A36G C46A]	0.69
GUUCCGUUGGCGUAAUGGAAACGCGUCUCCCUCCUAUGGAGAAGACUGCGGGUUGGAGUCCCGAACGGAACG [U19A A37U C55G U64A]	≤ 0.5
GUUCCGUUGGCGUAAUGGAAACGCGUCUCCCUCCUAAGGAGAUGACUGCGGGUUGGAGUCCCGUACGGAACG [U19A A43U C55G]	0.55
GUUCCGUUGGCGUAAUGGAAACGCGUCUCCCUCCUAAGGAGAAGACUGCGGGUUCGAGUCCCGUCGGGAACG [U19A A65C C66G]	≤ 0.5
GUUCCGUUGGCGUAAUGGAAACGCGUCUCCCUCCUAAGGAGAAGACUGCGGGUUCGUGUCCCGUACCGAACG [U19A A57U G67C]	0.556
GUUCCGUUGGCGUAAUGGAAACGCGUCUCCCUCCUAAGGAGAUGACUGCGGGUUCGAGUCCCGUACGGUACG [U19A A43U A69U]	0.85
GUUCCGUUGGCGUAAUGGAAACGCGUCUCCCUCCUAAGGAGGAGACUGCGGGUUCGAGUCCCGUACGUAACG [U19A A42G G68U]	≤ 0.5
GUUCCGUUGGCGUAAUGGAAACGCGUCUCCCUCCUGAGGAGCAGACUGCGGGUUCGAGUCCCGUAAGGAACG [U19A A36G A42C C66A]	≤ 0.5
GUUCCGUUGGCGUAAUGGAAACGCGUCUCCCUCCUAAGGGGAAGACUGCGGGUUGGAGUCCCGUACGGAGCG [U19A A40G C55G A70G]	≤ 0.5
GUUCCGUUGGCGUAAUGGAAACGCGUCUCCCUCCUAUGGACAAGACUGCGGGUUCGAGUCCCGUACGGAACG [U19A A37U G41C]	≤ 0.5

Variant	yeast fitness
GUUCCGUUGGCGUAAUGGAAACGCGUCUCCCUCCUAAGGAGAAGCCUGCGGGUUCGAGUCCCGUACGGAACG [U19A A45C]	0.726
GUUCCGUUGGCGUAAUGGAAACGCGUCUCCCUCCUAAGGGGAAGACUGCGGGUUGGAGUCCCGUCCGGAACG [U19A A40G C55G A65C]	0.534
GUUCCGUUGGCGUAAUGGAAACGCGUCUCCCUCCUAUGGAGAAGACUGCGGGUUGGAGUCCCGUACGGAACG [U19A A37U C55G]	0.593
GUUCCGUUGGCGUAAUGGAAACGCGUCUCCCUCCUUAGGAGAAGUCUGUGGGUUCGAGUCCCGAACGGAUCG [U19A A36U A45U C49U U64A A70U]	0.788
GUUCCGUUGGCGUAAUGGAAACGCGUCUCCCUCCUAAGGAGAUGACUGCGGGUUCGAGUCCUGUACGGAACG [U19A A43U C62U]	0.771
GUUCCGUUGGCGUAAUGGAAACGCGUCUCCCUCCUAAGGAGAAGGCUGCGGGUUCGCGUCCCGUACGGAACG [U19A A45G A57C]	≤ 0.5
GUUCCGUUGGCGUAAUGGAAACGCGUCUCCCUCCUAUGGACAAGACUGCGGGUUCGAGUCCCGUACAGAACG [U19A A37U G41C G67A]	≤ 0.5
GUUCCGUUGGCGUAAUGGAAACGCGUCUCCCUCCUAAGGUGAAGACUGCGGGUUCGAGUCCCGUACGGAACG [U19A A40U]	1.07
GUUCCGUUGGCGUAAUGGAAACGCGUCUCCCUCCUAAGGAGAGGACUGCGGGUUCGCGUCCCGUUCGGAACG [U19A A43G A57C A65U]	≤ 0.5
GUUCCGUUGGCGUAAUGGAAACGCGUCUCCCUCCUAAGGAGAUGACUGCGGGUUCGAGUCCCGUACGGAUCG [U19A A43U A70U]	0.825
GUUCCGUUGGCGUAAUGGAAACGCGUCUCCCUCCUAAGGAGGAGACUGCGGGUUCGAGUCCCGUCCGGCGCG [U19A A42G A65C A69C A70G]	≤ 0.5
GUUCCGUUGGCGUAAUGGAAACGCGUCUCCCUCCUAAGGAGAAGACUGCGGGUUCGAGUCCCGUCCGGAACG [U19A A65C]	1.01
GUUCCGUUGGCGUAAUGGAAACGCGUCUCCCUCCUAAGGAGAAGACUGCGGGUUCGAGUCCCGUGCGGAACG [U19A A65G]	1.05
GUUCCGUUGGCGUAAUGGAAACGCGUCUCCCUCCUAAGGAGUAGACUGCGGGUUCGAGUCCCGUACGGAACG [U19A A42U]	0.949
GUUCCGUUGGCGUAAUGGAAACGCGUCUCCCUCCUAAGGAGCAGACUGCGGGUUCGAGUCCCGUACGGAACG [U19A A42C]	0.862
GUUCCGUUGGCGUAAUGGAAACGCGUCUCCCUCCUAAGGAGAAGACUGCGGGUUCGAGUCCCGUACGGUACG [U19A A69U]	1.04
GUUCCGUUGGCGUAAUGGAAACGCGUCUCCCUCCUAAGGAGAAGACUGCGGGUUCGAGUCCCGUACGGCACG [U19A A69C]	1.08
GUUCCGUUGGCGUAAUGGAAACGCGUCUCCCUCCUAGGGAGAAGACUGCGGGUUCGAGUCCCGUGCGGAACG [U19A A37G A65G]	0.707
GUUCCGUUGGCGUAAUGGAAACGCGUCUCCCUCCUUAGGAGAAGACUGCGGGUUCGAGUCUCGUACGGAACG [U19A A36U C61U]	≤ 0.5
